Shown are actives, neighbours in structure and some others; about 1.8% of the full set was active somewhere.
mABHD4 FP: ABHD4 inhibitors, primary screen, biochemical, fluorescence polarization, mouse; inhibition, % at 8.92 µM; purified mABHD4, FP-Rh probe fluorescence polarization; (Lyso)-N-acylphosphatidylethanolamine lipase (Mus musculus), Q8VD66; actives 0.54% (n = 370,000);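 active = inhibition exceeding the mean over every tested compound plus 3 SD, cut at about 30% in these data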;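 note: 0% = plate median of compound wells and 100% = S159A mutant with DMSO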
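Test system: mouse ABHD4 enzyme, wild type. Reagent: FP-Rh fluorescent activity-based probe, added after compound pre-incubation. Timing: pre-incubation 45 min, probe exposure 60 min, at 25 °C. Technique: FP readout, ex 525 nm / em 598 nm. Benchmarks: high control S159A mutant with DMSO, low control median of compound wells.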
ARNT TACC3 PPI: disruptors of ARNT/TACC3 protein interaction, primary screen, biochemical, AlphaScreen, single concentration. AlphaScreen His-ARNT PAS-B/GST-TACC3 binding, luminescence; TACC3 fragment carries E629A point mutation. inhibition, % at 9.99 µM. actives 0.66% (n = 390,000). AID 623870, 2012;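 active = mean inhibition of replicates at least 50% and at least half of replicates each reaching 50%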;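 note: 0% = complete ARNT plus TACC3 wells and 100% = ARNT alone without TACC3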
TCR CD3 inh: inhibitors of human TCR-CD3 interaction, primary screen, biochemical, fluorescence, TAMRA-labeled TCR probe | T-cell receptor (TCR) | inhibition, % at 9.4 µM | actives 0.37% (n = 360,000) | AID 651800, 2012; in the data active = inhibition above about 19%;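 note: recombinant mutant TCR 2C K166C tagged with TAMRA read by polarization; 0% = receptor in buffer alone and 100% = receptor with positive control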
SIAE primary: human SIAE inhibitors, primary screen, biochemical, fluorescence polarization, FP-Rh probe, 1536-well HTS; Sialate O-acetylesterase (Homo sapiens), Q9HAT2; actives 0.69% (n = 370,000); SIAE FP-Rh probe binding; AID 1053197, 2014; inhibition, % at 9.66 µM;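 active = inhibition above a cutoff: mean of compounds within the control limits plus 3 SD of those, cut at about 17% in these data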;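 note: 0% = plate median of compound wells and 100% = probe without SIAE protein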
Target sequence (Q9HAT2 whole entry, looked up): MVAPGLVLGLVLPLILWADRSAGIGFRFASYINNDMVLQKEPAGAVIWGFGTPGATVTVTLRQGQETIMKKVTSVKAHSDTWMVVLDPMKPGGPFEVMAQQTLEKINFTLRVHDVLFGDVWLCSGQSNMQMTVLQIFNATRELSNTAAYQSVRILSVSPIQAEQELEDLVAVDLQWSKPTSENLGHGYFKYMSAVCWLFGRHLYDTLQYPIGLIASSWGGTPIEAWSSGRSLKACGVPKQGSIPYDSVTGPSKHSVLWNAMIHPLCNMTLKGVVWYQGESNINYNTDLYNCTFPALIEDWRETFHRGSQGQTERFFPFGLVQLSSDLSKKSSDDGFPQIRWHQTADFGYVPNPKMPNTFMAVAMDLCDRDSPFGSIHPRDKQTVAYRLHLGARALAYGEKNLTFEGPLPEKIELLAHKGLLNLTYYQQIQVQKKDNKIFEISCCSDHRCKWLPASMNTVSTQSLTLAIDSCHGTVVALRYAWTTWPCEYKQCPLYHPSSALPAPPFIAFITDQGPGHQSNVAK
HTRA1 inhibitor: HTRA1 serine protease inhibitors, primary screen, biochemical, fluorescence polarization, HTS. Q92743. recombinant HTRA1, FP-rhodamine activity-based probe. inhibition, % at 5.96 µM. actives 0.5% (n = 340,000); in the data active = inhibition above about 36%;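 note: 0% = enzyme with DMSO and 100% = wells lacking enzyme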
SIAE inh conf: human SIAE inhibitors, retest, confirmation, biochemical, fluorescence polarization, FP-Rh probe, triplicate; shares compounds with SIAE primary; SIAE FP-Rh activity-based probe; inhibition, % at 9.66 µM; actives 13% (n = 2,300);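 active = mean inhibition of the replicates above the hit cutoff set in the primary screen, cut at about 17% in these data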;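 note: 0% = SIAE with DMSO and probe and 100% = probe without SIAE; inhibitors lower polarization as more probe stays unbound to SIAE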
* marks the source's active call; other numbers are inactive results; / = not tested or not shown.

SMILES | mABHD4 FP | ARNT TACC3 PPI | TCR CD3 inh | SIAE primary | HTRA1 inhibitor | SIAE inh conf
O=C1NC(=Nc2ccccc2)S/C1=C\C=C\c1ccco1 | 21 | 4 | 9 | 24* | 18 | 1
CC(C)C[C@H]1CN([C@@H](CC(C)C)CN2CCC[C@H]2CN2C(=O)C(=O)NC[C@@H]2Cc2ccc(O)cc2)C(=O)C(=O)N1CCc1ccccc1 | 8 | / | -9 | 20* | / | 10
O=C(CCl)N1c2ccccc2SCC1c1ccccc1 (configuration not stated) | -1 | / | 1 | 19* | -2 | 3
CC(/C=C1\SC(=S)N(CCC(=O)Nc2ccc(O)cc2)C1=O)=C\c1ccccc1 | -59 | 2 | 2 | -17 | -24 | /
CCS(=O)(=O)Nc1ccc2c(c1)C(=O)N(C)[C@@H]1CC[C@H](CC(=O)N3CCN(C)CC3)O[C@H]1CO2 | / | 2 | / | / | / | /
COc1ccc(C2=Nn3c(nnc3-c3ccccc3OC)SC2)cc1OCC1CC1 | 4 | 26 | 16 | 29* | -3 | 27*
COc1cccc(NC(=S)Nc2cc(C(=O)O)ccc2N2CC3CC(C2)c2cccc(=O)n2C3)c1 (configuration not stated) | 6 | 8 | -3 | 18* | 3 | 3
COc1ccc(NC(=O)Nc2ccc3c(c2)[C@@H]2C[C@@H](CC(=O)N4CCCCC4)O[C@H](CO)[C@@H]2O3)cc1 | / | 0 | / | / | / | /
CC1CN(S(=O)(=O)c2cccc(C(=O)N(Cc3nnc(-c4ccccc4Cl)o3)C3CC3)c2)CC(C)O1 (configuration not stated) | 1 | -1 | -11 | 17* | 2 | -2
O=C(C[C@@H]1CC[C@H]2[C@@H](COC[C@H](O)CN2C(=O)c2ccc(F)cc2)O1)Nc1ccc(-c2ccccc2)cc1 | / | 0 | / | / | / | /
COCCCNC(=S)Nc1ccc2nc(N3CCOCC3)cc(C)c2c1 | 0 | 1 | -4 | 4 | 6 | /
Clc1ccc(Nc2nc(C3CC3)cs2)cc1 | 2 | 3 | 2 | 20* | 3 | 3
Cc1ccccc1OCCC(=O)OCC(=O)N(C)c1c(N)n(Cc2ccccc2)c(=O)[nH]c1=O | -4 | -4 | 3 | 1 | -6 | /
CCC(CO)Oc1cc(NCc2ccc(Cl)cc2Cl)c2ncn(C(C)C)c2c1 (configuration not stated) | 28 | / | -1 | 19* | 9 | 8
COc1ccc(CN2CCN(Cc3ccccc3F)CC2)c(OC)c1 | 7 | -16 | -3 | 17* | -8 | -5
CCCN(C)C[C@@H]1OCCCC[C@H](C)Oc2ccc(NC(=O)Cc3ccccc3)cc2C(=O)N([C@@H](C)CO)C[C@@H]1C | / | 5 | / | / | / | /
CC(C)(C)c1ccc(C(=O)N2CCC(C(=O)NCc3ccco3)CC2)cc1 | -3 | -55 | -11 | 17* | 3 | 1
C[C@H](CO)N1C[C@H](C)[C@@H](CN(C)C(=O)c2cnccn2)Oc2cc(Br)ccc2S1(=O)=O | / | 5 | / | / | / | /
O=C1S/C(=C\C=C\c2ccco2)C(=O)N1c1ccccc1 | 14 | 13 | -2 | 21* | 9 | 3
Cc1[nH]n(-c2ccc(Br)cc2)c(=O)c1/C=N/NC(=O)c1ccccc1 | 8 | 27 | 4 | 17* | 14 | 2
CC(Sc1nnc(Nc2ccccc2)s1)C(=O)Nc1nc(-c2ccccc2)cs1 (configuration not stated) | -3 | -11 | -1 | 22* | -18 | 5
COc1ccc(C(=O)Nc2ccc3c(c2)C(=O)N(C)C[C@@H](OC)[C@@H](C)CN(C)[C@H](C)CO3)cc1 | / | 5 | / | / | / | /
COc1ccc(-c2cc(NCCc3ccncc3)n3ncnc3n2)cc1 | -9 | -1 | -5 | 1 | -1 | /
S=c1[nH]ncn1/N=C/c1ccccn1 | -7 | 30 | 3 | 17* | 6 | -2
Cc1nn(-c2ccccc2)c(Cl)c1C(=O)NCC(=O)O | 6 | 10 | -6 | 19* | 5 | 0
SMILES | mABHD4 FP | ARNT TACC3 PPI | TCR CD3 inh | SIAE primary | HTRA1 inhibitor | SIAE inh conf
CCn1c(SCC(=O)Nc2ccc(OC)c(OC)c2)nc2c(c1=O)SCC2 | 6 | -1 | -4 | 19* | 4 | -1
Cc1ccc(S(=O)(=O)N[C@H]2C=C[C@@H](CC(=O)NC3CCCCC3)O[C@H]2CO)cc1 | / | -17 | / | / | / | /
COc1cc(/C=N/NC(=O)CCn2c3ccccc3c3ccccc32)ccc1O | -6 | -11 | 0 | 18* | -11 | 12
COc1ccc(NS(=O)(=O)c2cccs2)cc1S(=O)(=O)N1CCCCC1 | 1 | 1 | -5 | 19* | 4 | 0
C[C@@H]1CN([C@@H](C)CO)S(=O)(=O)c2ccc(C#CC3CC3)cc2O[C@@H]1CN(C)Cc1cccnc1 | / | 1 | / | / | / | /
O=C(N[C@H](Cc1ccccc1)C(=O)N1CCN(CC(=O)N2CCCC2)CC1)[C@H]1O[C@@H](n2ccc(=O)[nH]c2=O)[C@H](O)[C@@H]1O | -1 | / | 3 | 47* | / | 43*
O=C(NCCCN1CCOCC1)c1sc2cc(Cl)ccc2c1Cl | 0 | 0 | 2 | 21* | 3 | 2
CC(C)Cn1c(SCC(=O)c2ccc(Cl)s2)nnc1-c1ccco1 | 3 | 4 | -1 | 25* | -22 | 3
O=c1ccc(-c2ccc(S(=O)(=O)NCc3cccc(Br)c3)s2)n[nH]1 | -8 | 4 | 0 | -21 | -18 | /
COc1ccc(O)c(C=Nc2cc(NC(C)=O)c(Cl)cc2Cl)c1 | -5 | -2 | -7 | 18* | -1 | 1
Cc1cccc(S(=O)(=O)N2CC[C@@H]3[C@H](CO)Nc4ccc(C#Cc5cccnc5)cc4[C@@H]32)c1 | / | 0 | / | / | / | /
COc1cc(NC(=O)CSc2nc3ncnc(N)c3[nH]2)c(C(=O)O)cc1OC | -5 | 5 | -1 | 18* | -3 | 1
Cc1cc(SCC(=O)N/N=C/c2ccc(O)cc2O)nc2ccccc12 | -2 | 6 | 2 | 23* | 0 | -8
O=C(C[C@H]1CC[C@H]2[C@@H](COC[C@@H](O)CN2Cc2nccs2)O1)NCc1ccc(F)cc1 | / | 4 | / | / | / | /
CCCNC(=O)C[C@H]1CC[C@H]2[C@@H](COc3ccc(NS(=O)(=O)c4ccccc4C)cc3C(=O)N2C)O1 | / | -1 | / | / | / | /
O=C(Nc1ccc2c(c1)[C@H]1C[C@@H](CC(=O)N3CCc4ccccc4C3)O[C@H](CO)[C@H]1O2)NC1CCCC1 | / | -9 | / | / | / | /
O=C(NCC1CCCCC1)c1cc2ccccc2cc1O | -1 | 2 | 0 | 4 | -26 | /
Cc1cccc(N=C2NC(=O)/C(=C/C=C/c3ccco3)S2)c1C | 21 | 3 | 13 | 18* | 32 | 6
O=S(=O)(NCc1ccco1)c1ccccc1Br | -5 | 2 | 4 | 20* | -2 | -1

Bioassay records as filed in PubChem BioAssay.
